Active and inactive are the calls of the source. The rule behind the calls is not given here.
Tests used:
Assay type in all cases: nucleic-acid assay
Settings in all cases: Bos taurus
Nucleic Acid [1] = experiment: Binding affinity to calf thymus DNA assessed as melting temperature at 5 to 10 uM by thermal denaturation analysis
Procedure, shortened: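 Thermal melting of CT-DNA (50 μM) in phosphate buffer pH 7.2, with and without compound (5–10 μM). Absorbance at 260 nm followed across temperatures. Tm taken as the point of 50% strand separation, with curve width from the 10–90% absorbance rise.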

Nucleic Acid [2] = experiment: Binding affinity to calf thymus DNA assessed as increase in viscosity of short, rod-like DNA at compound to DNA ratio of 0.2 to 1.4 by viscometer
Procedure, shortened: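 Viscometer titration of CT-DNA solution (496.2 μmol/L) in phosphate buffer pH 7.2 with increasing compound concentrations. Flow time measured at 25 °C in an Ostwald viscometer, with the same method for each compound.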

Nucleic Acid [3] = experiment: Binding affinity to calf thymus DNA assessed as intrinsic binding constant by UV-visible absorption spectroscopy
Procedure, shortened: (§1)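 CT-DNA checked for purity by A260/A280; concentration per nucleotide from extinction coefficient at 260 nm (6600 M-1 cm-1). Compound held constant at 30 μM in 50% DMSO/phosphate buffer, pH 7.2 (5 mM in one passage, 0.2 M in another). DNA titrated from 0 to 100 μM, spectra recorded after each addition once equilibrated.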

Nucleic Acid [4] = experiment: Binding affinity to calf thymus DNA assessed as bathochromic shift at 30 uM by UV-visible absorption spectroscopy; procedure, shortened: as §1
Nucleic Acid [5] = experiment: Binding affinity to calf thymus DNA assessed as hypochromicity at 30 uM by UV-visible absorption spectroscopy; procedure, shortened: as §1

Tm (Nucleic Acid [1]) [°C]	Activity (Nucleic Acid [2])	Kb (Nucleic Acid [3]) [×10⁵ /M]	Activity (Nucleic Acid [4])	Activity (Nucleic Acid [5])	SMILES
82	Active	5.7	Active	Active	CCCCc1nc(Cl)c([C@@H]2[C@H]3C(C)=NN(c4ccccc4)C3=Nc3c(/N=N/c4ccc(Cl)cc4)c(N)nn32)[nH]1
80	Active	5.21	Active	Active	CCCCc1nc(Cl)c(/C=C2/C(=O)N(c3ccccc3)N=C2C)[nH]1
